This is a sample that favours compounds with a hit; in the whole collection about 1.1% have one here.
KLK5 inh: inhibitors of human kallikrein 5; Q9Y337; inhibition, % at 5 µM; 210,000 compounds, 0.59% hits; recombinant hK5, fluorogenic AMC substrate cleavage;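 active means inhibition of 40% or more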;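 further: 0% = enzyme controls without compound and 100% = no-enzyme blanks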
FXIIa inh 1536: blocks human coagulation factor XIIa protease activity; inhibition, % at 5 µM; purified FXIIa, Boc-QGR-AMC fluorogenic substrate, 2 h; 220,000 compounds, 0.3% hits; in the data active means inhibition above about 40%;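 further: 0% = enzyme with no compound and 100% = blank without enzyme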
Target sequence (P00748 20-372 limits assumed): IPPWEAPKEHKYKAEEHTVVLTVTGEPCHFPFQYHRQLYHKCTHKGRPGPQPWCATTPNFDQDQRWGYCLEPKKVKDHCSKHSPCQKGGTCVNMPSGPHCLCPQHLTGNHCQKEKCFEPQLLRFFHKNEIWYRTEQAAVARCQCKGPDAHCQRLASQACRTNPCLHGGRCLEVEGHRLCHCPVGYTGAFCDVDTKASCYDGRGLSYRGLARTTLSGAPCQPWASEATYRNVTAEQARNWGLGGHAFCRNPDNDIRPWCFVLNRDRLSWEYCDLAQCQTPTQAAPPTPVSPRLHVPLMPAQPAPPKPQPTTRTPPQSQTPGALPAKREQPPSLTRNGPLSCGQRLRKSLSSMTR
Target sequence (P00748 373-615 limits assumed): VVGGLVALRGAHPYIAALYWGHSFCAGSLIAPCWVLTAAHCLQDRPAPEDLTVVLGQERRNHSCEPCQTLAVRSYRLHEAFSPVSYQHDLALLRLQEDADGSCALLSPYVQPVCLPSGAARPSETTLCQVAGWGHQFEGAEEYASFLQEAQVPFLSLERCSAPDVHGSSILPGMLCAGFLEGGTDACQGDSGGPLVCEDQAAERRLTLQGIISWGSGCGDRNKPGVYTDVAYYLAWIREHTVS
thrombin 1536: blocks human thrombin protease activity; alpha-thrombin, Boc-VPR-AMC fluorogenic substrate cleavage; inhibition, % at 5 µM; 220,000 compounds, 0.26% hits;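 active means inhibition at or above 40%; inactive means inhibition below 40%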;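 further: 0% = enzyme with no compound and 100% = wells without enzyme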
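Assay system: human alpha-thrombin enzyme. Reagent: Boc-VPR-AMC substrate, 15 µM final. Compound dosing: one concentration per compound, 5 µM, with 0.2% DMSO. Incubation: room-temperature reaction. Technique: AMC fluorescence, 355/460 nm. Measure: % inhibition relative to enzyme controls and enzyme-free blanks.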
Furin inh: inhibitors of human furin; 220,000 compounds, 0.061% hits; P09958; purified furin, fluorogenic substrate cleavage; inhibition, % at 20 µM or 30 µM; AID 463115; in the data active means inhibition above about 25%
FXIa inh 1536: blocks human coagulation factor XIa protease activity; P03951; purified FXIa, Boc-Glu-Ala-Arg-AMC fluorogenic substrate; inhibition, % at 5 µM; 220,000 compounds, 0.14% hits; AID 798;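 active means inhibition of at least 40%; inactive means inhibition below 40%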;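 further: fluorescence of freed AMC excited at 355 nm; 0% = enzyme without compound and 100% = no enzyme blank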
* = called active by the depositor; x = not tested or not shown.

SMILES	KLK5 inh	FXIIa inh 1536	thrombin 1536	Furin inh	FXIa inh 1536
Cc1ccc(NC(=O)C2CCCN(S(=O)(=O)c3cnc[nH]3)C2)cc1F (stereo not drawn)	71*	12	19	-5	11
CCCCNC(=O)CCC(=O)Nc1ccc2nc(N3CCC(C)CC3)cc(C)c2c1	1	8	-7	-15	-2
Cc1c(NC(=O)NCc2ccccc2)c(=O)n(-c2ccccc2)n1C	1	4	-2	-14	-2
Cc1nc(N2CCCCC2)c2ccsc2n1	4	-8	-16	-15	-1
Cc1ccc(NC(=O)CNc2ccc(OC(C)C)cc2)cc1	12	9	-3	-4	-4
O=C(CC12CC3CC(CC(C3)C1)C2)NC(=S)Nc1ccc(CN2CCOCC2)cc1	0	7	-3	-22	1
N#Cc1c(/N=C/c2ccco2)sc2c1CCC2	19	9	104*	-11	13
CCC(=O)n1nc(-c2ccc(OC)cc2)nc1NCc1cccs1	-5	7	89*	-19	1
O=C1C2CCCN2C(c2ccco2)N1c1ccc(F)cc1 (stereo not drawn)	-10	-2	1	-7	0
CN1CCN(c2ccc(CNS(=O)(=O)Cc3ccc(Cl)cc3)cc2)CC1	18	61*	31	-4	33
Cc1ccccc1-n1nc(C(=O)c2cccs2)cc(-c2nc3ccccc3[nH]2)c1=N	-77	0	1	-12	-1
Cc1cccc(OCC(O)CN2CC3(C)CC2CC(C)(C)C3)c1 (stereo not drawn)	-10	12	3	-21	64*
Nc1c(-c2ccccc2)c(CSc2nc3ccccc3[nH]2)nn1-c1ccc(Cl)cc1	62*	33	17	-2	14
CC12CCC(C(=O)NC3CCCCC3)([C@H](Br)C1=O)C2(C)C (stereo partly drawn)	2	5	0	-21	0
COc1cc(/C=N/NC(=O)C(=O)Nc2ccccn2)ccc1O	70*	4	29	-1	12
COc1ccc(-c2[nH]nc3c2C(c2ccoc2)C(C#N)=C(N)O3)cc1 (stereo not drawn)	-6	15	2	-6	10
CCn1c(C)nc2cc(C(=O)NNC(=S)Nc3ccc(C)cc3)ccc21	17	51*	43*	-3	31
O=C1OC(Nc2ncccn2)c2ccccc21 (stereo not drawn)	42*	106*	14	-18	8
COc1cc(NC(=S)NCCC(c2ccccc2)c2ccccc2)cc(OC)c1	-8	10	-3	-29	6
CCCNC(=O)N1CCN(Cc2ccco2)CC1	x	15	0	-16	3
O=C(NCCN1CCOCC1)c1cc(-c2ccc(Cl)cc2)on1	5	17	2	-27	-1
C=CCNC(=O)C(C#N)c1nc2ccccc2nc1N1CCN(Cc2ccccc2)CC1 (stereo not drawn)	35	23	104*	-16	16
Cc1ccc(C(=O)NC(NC(=S)Nc2ccc(S(N)(=O)=O)cc2)C(Cl)(Cl)Cl)cc1 (stereo not drawn)	44*	2	30	-13	-4
O=C(O)Cn1c(SCc2ccccc2)nc2ccccc21	-5	12	2	-18	4
COc1cc(C(C(=O)NC2CCCCC2)N(CCN2CCOCC2)C(=O)C2COc3ccccc3O2)cc(OC)c1OC (stereo not drawn)	2	5	-5	-25	-3
SMILES	KLK5 inh	FXIIa inh 1536	thrombin 1536	Furin inh	FXIa inh 1536
COc1cccc(Cn2c(NCc3ccco3)nc3c2c(=O)n(C)c(=O)n3C)c1	3	44*	0	-10	12
O=C(COC(=O)c1cc(=O)c2ccccc2o1)NC1CCCCC1	19	27	12	-7	42*
COC(=O)C(NC(=O)c1ccco1)(Nc1nc(C)cs1)C(F)(F)F (stereo not drawn)	-11	54*	-6	-21	35
CC1CCC(NC(=O)C2c3ccccc3C(=O)N2Cc2cccs2)CC1 (stereo not drawn)	44*	18	17	-11	4
Nc1c(-c2ccccc2)c(CSc2nc3ccccc3[nH]2)nn1-c1cccc(Cl)c1	24	18	21	-2	11
Cc1nn(CC(=O)N2CCc3ccccc3C2)c(C)c1[N+](=O)[O-]	22	85*	-1	-10	38
CCC(Sc1nc2cc(OC)c(OC)cc2c(=O)n1CCc1ccc(OC)c(OC)c1)C(=O)NCCOC (stereo not drawn)	0	8	-7	-24	-1
O=C(N/N=C/c1ccc(F)cc1)c1c(O)c2ccccc2[nH]c1=O	-2	7	3	-12	20
Cc1nc(SCc2ccccc2)c2ccsc2n1	56*	57*	20	-8	29
Cc1ccc(NC(=O)C2OCCc3ccccc32)cc1Cl (stereo not drawn)	x	9	-4	-24	-1
O=C(Nc1ccccc1)/C(=C/c1ccc2c(c1)OCO2)NC(=O)c1ccco1	-17	14	-8	-6	4
CCC(=O)n1nc(-c2cccnc2)nc1NCc1ccc(OC)cc1	1	9	100*	-4	-1
Cc1nc2sc(C(=O)Nc3ccccc3Cc3ccccc3)c(C)c2c(=O)[nH]1	-5	0	2	-9	-2
CS(=O)(=O)N1CCN(C(=O)c2ccccc2F)CC1	116*	8	7	-14	8
COc1ccc(Cl)cc1N(CC(=O)NC(C)(C)C)S(=O)(=O)c1ccc(C)c([N+](=O)[O-])c1	45*	20	29	-10	12
CC1(C)C(=O)Nc2ccccc2N1C(=O)COC(=O)c1cc([N+](=O)[O-])ccc1N	48*	24	24	-5	17
COc1ccc(Cl)c(Cn2c(NCc3ccco3)nc3c2c(=O)n(C)c(=O)n3C)c1	-1	15	-4	-18	3
CCOC(=O)c1c(O)c2cc(Cl)ccc2n(CC)c1=O	27	50*	34	-7	32
CN(C)c1ccc(NC(=O)c2ccc(Cn3cc([N+](=O)[O-])cn3)cc2)cc1	-1	6	97*	-34	-3
COc1ccc(S(=O)(=O)CCC(=O)Nc2cc(C)ccc2OC)cc1	x	17	9	-30	1
COc1cc(C2C(C#N)=C(N)OC3=C2C(=O)CC(C)(C)C3)ccc1OCCN1CCOCC1 (stereo not drawn)	-4	5	-3	-25	-9
CCCN(CCC)CCNS(=O)(=O)c1ccc2c(c1)oc(=O)n2C	2	11	-2	16	1
Cc1oc(-c2cc(F)cc(F)c2)nc1CN1CCSCC1	-3	6	-5	-16	5
CCSc1nnc(N2C(=O)CC(c3ccsc3)C3=C2CC(C)(C)CC3=O)s1 (stereo not drawn)	53*	18	9	-14	5
CCCCn1cnc(C(=O)OCC)c1N	-7	4	1	-16	0
O=C(NC1CCCCC1)C(c1ccc2ncccc2c1)N(Cc1ccccc1)C(=O)c1ccc2c(c1)OCCO2 (stereo not drawn)	-1	17	4	-11	6
O=C1CCC(C(=O)Nc2cccc3ccccc23)N1 (stereo not drawn)	62*	-2	104*	-19	6

Screens (PubChem)
